Assay results: ChEMBL document CHEMBL4689842, “EUbOPEN Chemogenomics Library wave 1” (2021)

Test system: U2OS
Assay: Multiplex assay against U2OS
Format: toxicity, cell-based
Details: human
Procedure, shortened: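 At seeding, live cells were stained with Hoechst33342, BioTracker Green Microtubule Cytoskeleton Dye, MitoTracker Red and Annexin V Alexa Fluor 680. After compound addition they were imaged on a CQ1 microscope at 37°C and 5% CO2, and CellPathfinder machine-learning gating sorted them into Hoechst high-intensity objects or normal cells, with normal cells further split into healthy, pyknosed or fragmented nuclei and pyknosed cells into mitotic or apoptotic. Tubulin, mitochondrial-mass and membrane-permeability phenotypes are given as per cents of cells with healthy nuclei.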

[1] = 12 h, 1 µM, compound concentration 1 uM, replicate 1
[2] = 12 h, 1 µM, compound concentration 1 uM, replicate 2
[3] = 12 h, 10 µM, compound concentration 10 uM, replicate 1
[4] = 12 h, 10 µM, compound concentration 10 uM, replicate 2
[5] = 24 h, 1 µM, compound concentration 1 uM, replicate 1
[6] = 24 h, 1 µM, compound concentration 1 uM, replicate 2
[7] = 24 h, 10 µM, compound concentration 10 uM, replicate 1
[8] = 24 h, 10 µM, compound concentration 10 uM, replicate 2
[9] = 48 h, 1 µM, compound concentration 1 uM, replicate 1
[10] = 48 h, 1 µM, compound concentration 1 uM, replicate 2
[11] = 48 h, 10 µM, compound concentration 10 uM, replicate 1
[12] = 48 h, 10 µM, compound concentration 10 uM, replicate 2

SMILES: Cc1[nH]c(/C=C2\C(=O)Nc3ccc(S(=O)(=O)N(C)c4cccc(Cl)c4)cc32)c(C)c1C(=O)N1CCN(C)CC1
- Population Apoptotic (%) [1]: 66%
- Population Fragmented Nuclei (%) [1]: 13%
- Population Mitochondria Different-Phenotype (%) [1]: 58%
- Population Mitotic Cells (%) [1]: 33%
- Population Pyknosed Nuclei (%) [1]: 9%
- Population Tubulin-Different-Phenotype (%) [1]: 80%
- Total Cell Count [1]: 305
- Population Apoptotic (%) [2]: 100%
- Population Fragmented Nuclei (%) [2]: 16%
- Population Healthy Nuclei (%) [2]: 77%
- Population Hoechst High Intensity Objects (%) [2]: 12%
- Population Membrane Permeable-Phenotype (%) [2]: 12%
- Population Mitochondria Different-Phenotype (%) [2]: 42%
- Population Mitotic Cells (%) [2]: 0%
- Population Normal (%) [2]: 87%
- Population Pyknosed Nuclei (%) [2]: 6%
- Population Tubulin-Different-Phenotype (%) [2]: 68%
- Total Cell Count [2]: 90
- Population Apoptotic (%) [3]: 60%
- Population Fragmented Nuclei (%) [3]: 12%
- Population Healthy Nuclei (%) [3]: 76%
- Population Hoechst High Intensity Objects (%) [3]: 8%
- Population Membrane Permeable-Phenotype (%) [3]: 24%
- Population Mitochondria Different-Phenotype (%) [3]: 68%
- Population Mitotic Cells (%) [3]: 40%
- Population Normal (%) [3]: 91%
- Population Pyknosed Nuclei (%) [3]: 11%
- Total Cell Count [3]: 147
- Population Apoptotic (%) [4]: 25%
- Population Fragmented Nuclei (%) [4]: 10%
- Population Healthy Nuclei (%) [4]: 74%
- Population Hoechst High Intensity Objects (%) [4]: 12%
- Population Membrane Permeable-Phenotype (%) [4]: 40%
- Population Mitochondria Different-Phenotype (%) [4]: 97%
- Population Mitotic Cells (%) [4]: 75%
- Population Normal (%) [4]: 87%
- Population Pyknosed Nuclei (%) [4]: 16%
- Population Tubulin-Different-Phenotype (%) [4]: 100%
- Total Cell Count [4]: 70
- Population Apoptotic (%) [5]: 73%
- Population Fragmented Nuclei (%) [5]: 11%
- Population Healthy Nuclei (%) [5]: 77%
- Population Hoechst High Intensity Objects (%) [5]: 9%
- Population Membrane Permeable-Phenotype (%) [5]: 7%
- Population Mitochondria Different-Phenotype (%) [5]: 51%
- Population Mitotic Cells (%) [5]: 26%
- Population Normal (%) [5]: 90%
- Population Pyknosed Nuclei (%) [5]: 11%
- Population Tubulin-Different-Phenotype (%) [5]: 61%
- Total Cell Count [5]: 272
- Population Apoptotic (%) [6]: 100%
- Population Fragmented Nuclei (%) [6]: 18%
- Population Healthy Nuclei (%) [6]: 72%
- Population Hoechst High Intensity Objects (%) [6]: 8%
- Population Membrane Permeable-Phenotype (%) [6]: 10%
- Population Mitochondria Different-Phenotype (%) [6]: 40%
- Population Mitotic Cells (%) [6]: 0%
- Population Normal (%) [6]: 91%
- Population Pyknosed Nuclei (%) [6]: 9%
- Population Tubulin-Different-Phenotype (%) [6]: 55%
- Total Cell Count [6]: 65
- Population Apoptotic (%) [7]: 82%
- Population Fragmented Nuclei (%) [7]: 13%
- Population Healthy Nuclei (%) [7]: 68%
- Population Hoechst High Intensity Objects (%) [7]: 8%
- Population Membrane Permeable-Phenotype (%) [7]: 46%
- Population Mitochondria Different-Phenotype (%) [7]: 88%
- Population Mitotic Cells (%) [7]: 17%
- Population Normal (%) [7]: 91%
- Population Pyknosed Nuclei (%) [7]: 17%
- Population Tubulin-Different-Phenotype (%) [7]: 100%
- Total Cell Count [7]: 140
- Population Apoptotic (%) [8]: 100%
- Population Fragmented Nuclei (%) [8]: 17%
- Population Healthy Nuclei (%) [8]: 73%
- Population Membrane Permeable-Phenotype (%) [8]: 84%
- Population Mitochondria Different-Phenotype (%) [8]: 100%
- Population Mitotic Cells (%) [8]: 0%
- Population Pyknosed Nuclei (%) [8]: 9%
- Total Cell Count [8]: 71
- Population Apoptotic (%) [9]: 80%
- Population Fragmented Nuclei (%) [9]: 18%
- Population Healthy Nuclei (%) [9]: 70%
- Population Hoechst High Intensity Objects (%) [9]: 4%
- Population Membrane Permeable-Phenotype (%) [9]: 10%
- Population Mitochondria Different-Phenotype (%) [9]: 32%
- Population Mitotic Cells (%) [9]: 19%
- Population Normal (%) [9]: 95%
- Population Pyknosed Nuclei (%) [9]: 11%
- Population Tubulin-Different-Phenotype (%) [9]: 30%
- Total Cell Count [9]: 261
- Population Apoptotic (%) [10]: 25%
- Population Fragmented Nuclei (%) [10]: 16%
- Population Healthy Nuclei (%) [10]: 77%
- Population Hoechst High Intensity Objects (%) [10]: 14%
- Population Membrane Permeable-Phenotype (%) [10]: 21%
- Population Mitochondria Different-Phenotype (%) [10]: 30%
- Population Mitotic Cells (%) [10]: 75%
- Population Normal (%) [10]: 85%
- Population Pyknosed Nuclei (%) [10]: 5%
- Population Tubulin-Different-Phenotype (%) [10]: 37%
- Total Cell Count [10]: 62
- Population Fragmented Nuclei (%) [11]: 24%
- Population Healthy Nuclei (%) [11]: 50%
- Population Hoechst High Intensity Objects (%) [11]: 7%
- Population Membrane Permeable-Phenotype (%) [11]: 76%
- Population Mitochondria Different-Phenotype (%) [11]: 91%
- Population Normal (%) [11]: 92%
- Population Pyknosed Nuclei (%) [11]: 24%
- Total Cell Count [11]: 186
- Population Apoptotic (%) [12]: 100%
- Population Fragmented Nuclei (%) [12]: 14%
- Population Healthy Nuclei (%) [12]: 72%
- Population Hoechst High Intensity Objects (%) [12]: 15%
- Population Membrane Permeable-Phenotype (%) [12]: 88%
- Population Mitochondria Different-Phenotype (%) [12]: 100%
- Population Mitotic Cells (%) [12]: 0%
- Population Normal (%) [12]: 84%
- Population Pyknosed Nuclei (%) [12]: 12%
- Population Tubulin-Different-Phenotype (%) [12]: 100%
- Total Cell Count [12]: 84
